Reference: ChEMBL document CHEMBL6071188, “Synthesis and In Vivo Profiling of Desymmetrized Antimalarial Trioxolanes with Diverse Carbamate Side Chains” (ACS Med Chem Lett, 2024)
Converted amounts (≈) assume the structure as drawn.

Assays:
Plasmodium berghei [1] = test: Antiplasmodial activity against Plasmodium berghei infected in female Swiss Webster mouse model assessed as survival at 10 mg/kg, po administered once daily for 2 days and measured upto 30 days; format: functional; conditions: time 30 day
How it was run: (§1)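 Female Swiss Webster mice (~20 g) infected ip with 10^6 P. berghei-infected erythrocytes from a donor mouse. Dosing by oral gavage once daily for 1–2 days starting 1 h post-inoculation, in 10% DMSO/50% PEG400/40% of 20% HP-β-CD in water. Five mice per arm. Daily Giemsa smears from day 7, counting infected cells per 1000 erythrocytes. Body weight tracked. Euthanasia at >50% parasitemia or >15% weight loss. Followed to day 30; cure means no parasitemia at day 30. Survival reported as the day of the longest-surviving mouse.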

[2] = Solubility of the compound in PBS buffer at pH 7.4; format: physicochemical
[3] = Metabolic stability in human liver microsomes assessed as intrinsic clearance; format: ADME, Microsome; conditions: for microsomal intrinsic clearance: microsomes; for microsomal CLint: liver microsomes, read-out: CLH
Plasmodium berghei [4] = test: Antiplasmodial activity against Plasmodium berghei infected in female Swiss Webster mouse model assessed as cure rate at 40 mg/kg, po measured upto 30 days relative to control; format: functional; conditions: time <= 30 day
[5] = Toxicity in female Swiss Webster mouse infected with Plasmodium berghei assessed as drug tolerance at 20 mg/kg, […]; format: organism-based; conditions: in vivo, po
Plasmodium berghei [6] = test: Antiplasmodial activity against Plasmodium berghei infected in female Swiss Webster mouse model assessed as survival at 20 mg/kg, po administered once daily for 1 day
[7] = Toxicity in female Swiss Webster mouse infected with Plasmodium berghei assessed as drug tolerance at 10 mg/kg, po administered once daily for 2 days and measured upto 30 days; format: organism-based; conditions: in vivo, 720 h, time 30 day; how it was run: as §1

Compound	Survival (Plasmodium berghei [1])	solubility kinetic [2]	microsomal intrinsic clearance [3]	Activity [7]	further results
NC1(CNC(=O)O[C@H]2CCC[C@@]3(C2)OOC2(O3)C3CC4CC(C3)CC2C4)CCC1 (some centres undefined)	13 days	162 µM (≈ 65.9 µg/mL)	24.9 µL/min/mg		
N[C@@H]1CCN(C(=O)O[C@@H]2CCC[C@]3(C2)OOC2(O3)C3CC4CC(C3)CC2C4)C1 (some centres undefined)		167 µM (≈ 65.5 µg/mL)	45.8 µL/min/mg		Activity (Plasmodium berghei [4]): 20%
NC1(CNC(=O)O[C@H]2CCC[C@@]3(C2)OOC2(O3)C3CC4CC(C3)CC2C4)CC1 (some centres undefined)	11 days	143 µM (≈ 56.1 µg/mL)	37.4 µL/min/mg	Non-Toxic	Activity [5]: Non-Toxic; Survival (Plasmodium berghei [6]): 11 days
CC(C)C1(O)CN(C(=O)O[C@H]2CCC[C@@]3(C2)OOC2(O3)C3CC4CC(C3)CC2C4)C1 (some centres undefined)		15.1 µM (≈ 6.37 µg/mL)	657 µL/min/mg		
CC(C)(CN)CNC(=O)O[C@@H]1CCC[C@]2(C1)OOC1(O2)C2CC3CC(C2)CC1C3 (some centres undefined)					microsomal CLint [3]: 14.3 µL/min/mg
CC1(O)CN(C(=O)O[C@@H]2CCC[C@]3(C2)OOC2(O3)C3CC4CC(C3)CC2C4)C1 (some centres undefined)	7 days	71.4 µM (≈ 28.1 µg/mL)		Non-Toxic	
CS(=N)(=O)C1CN(C(=O)O[C@@H]2CCC[C@]3(C2)OOC2(O3)C3CC4CC(C3)CC2C4)C1 (some centres undefined)		268 µM (≈ 118 µg/mL)	234 µL/min/mg		
CCC1(O)CN(C(=O)O[C@@H]2CCC[C@]3(C2)OOC2(O3)C3CC4CC(C3)CC2C4)C1 (some centres undefined)		58.7 µM (≈ 23.9 µg/mL)	480 µL/min/mg		
O=C(O[C@H]1CCC[C@@]2(C1)OOC1(O2)C2CC3CC(C2)CC1C3)N1CCNCC1 (some centres undefined)		167 µM (≈ 65.5 µg/mL)	120 µL/min/mg		
CCC1(O)CN(C(=O)O[C@H]2CCC[C@@]3(C2)OOC2(O3)C3CC4CC(C3)CC2C4)C1 (some centres undefined)		41.5 µM (≈ 16.9 µg/mL)	638 µL/min/mg		
CCCC1(O)CN(C(=O)O[C@@H]2CCC[C@]3(C2)OOC2(O3)C3CC4CC(C3)CC2C4)C1 (some centres undefined)		16.1 µM (≈ 6.79 µg/mL)	579 µL/min/mg		
CC(C)C1(O)CN(C(=O)O[C@@H]2CCC[C@]3(C2)OOC2(O3)C3CC4CC(C3)CC2C4)C1 (some centres undefined)		15.9 µM (≈ 6.7 µg/mL)	392 µL/min/mg		
NC1(CNC(=O)O[C@@H]2CCC[C@]3(C2)OOC2(O3)C3CC4CC(C3)CC2C4)CCC1 (some centres undefined)	13 days	142 µM (≈ 57.7 µg/mL)	37.4 µL/min/mg	Non-Toxic	
N=S(=O)(CCNC(=O)O[C@H]1CCC[C@@]2(C1)OOC1(O2)C2CC3CC(C2)CC1C3)C1CC1 (some centres undefined)	6 days	234 µM (≈ 106 µg/mL)	450 µL/min/mg	Non-Toxic	
NCCC1CCN(C(=O)O[C@H]2CCC[C@@]3(C2)OOC2(O3)C3CC4CC(C3)CC2C4)CC1 (some centres undefined)		117 µM (≈ 50.8 µg/mL)	92.7 µL/min/mg		
NC1CN(C(=O)O[C@H]2CCC[C@@]3(C2)OOC2(O3)C3CC4CC(C3)CC2C4)C1 (some centres undefined)		101 µM (≈ 38.2 µg/mL)	< 11.6 µL/min/mg		Activity [5]: Non-Toxic; Survival (Plasmodium berghei [6]): 5 days
O=C(O[C@@H]1CCC[C@]2(C1)OOC1(O2)C2CC3CC(C2)CC1C3)N1CC(O)(C(F)(F)F)C1 (some centres undefined)	9 days	24.8 µM (≈ 11.1 µg/mL)	234 µL/min/mg	Non-Toxic	
C[S+]([O-])C1CN(C(=O)O[C@@H]2CCC[C@]3(C2)OOC2(O3)C3CC4CC(C3)CC2C4)C1 (some centres undefined)		138 µM (≈ 58.7 µg/mL)	516 µL/min/mg		
CC(C)(CN)CNC(=O)O[C@H]1CCC[C@@]2(C1)OOC1(O2)C2CC3CC(C2)CC1C3 (some centres undefined)		164 µM (≈ 67 µg/mL)			microsomal CLint [3]: 21.4 µL/min/mg
N=S(=O)(CCNC(=O)O[C@@H]1CCC[C@]2(C1)OOC1(O2)C2CC3CC(C2)CC1C3)C1CC1 (some centres undefined)		79.3 µM (≈ 36 µg/mL)	435 µL/min/mg		
NC1(CNC(=O)O[C@H]2CCC[C@@]3(C2)OOC2(O3)C3CC4CC(C3)CC2C4)CCCC1 (some centres undefined)	14 days	13.4 µM (≈ 5.64 µg/mL)	25.3 µL/min/mg	Non-Toxic	
CS(=O)(=O)C1CN(C(=O)O[C@H]2CCC[C@@]3(C2)OOC2(O3)C3CC4CC(C3)CC2C4)C1 (some centres undefined)		81.1 µM (≈ 35.8 µg/mL)	851 µL/min/mg		
NC1CCN(C(=O)O[C@H]2CCC[C@@]3(C2)OOC2(O3)C3CC4CC(C3)CC2C4)CC1 (some centres undefined)	11 days	118 µM (≈ 48 µg/mL)		Non-Toxic	Activity [5]: Non-Toxic; Survival (Plasmodium berghei [6]): 9 days; microsomal CLint [3]: 11.8 µL/min/mg

Compound	Survival (Plasmodium berghei [1])	solubility kinetic [2]	microsomal intrinsic clearance [3]	Activity [7]	further results
CCCC1(O)CN(C(=O)O[C@H]2CCC[C@@]3(C2)OOC2(O3)C3CC4CC(C3)CC2C4)C1 (some centres undefined)		18.2 µM (≈ 7.67 µg/mL)	683 µL/min/mg		
N[C@@H]1CCN(C(=O)O[C@H]2CCC[C@@]3(C2)OOC2(O3)C3CC4CC(C3)CC2C4)C1 (some centres undefined)			58.7 µL/min/mg		
CN1CCN(C(=O)O[C@H]2CCC[C@@]3(C2)OOC2(O3)C3CC4CC(C3)CC2C4)CC1 (some centres undefined)		109 µM (≈ 44.3 µg/mL)			
C[S+]([O-])C1CN(C(=O)O[C@H]2CCC[C@@]3(C2)OOC2(O3)C3CC4CC(C3)CC2C4)C1 (some centres undefined)		184 µM (≈ 78.3 µg/mL)	750 µL/min/mg		
O=C(O[C@@H]1CCC[C@]2(C1)OOC1(O2)C2CC3CC(C2)CC1C3)N1CCNCC1 (some centres undefined)		144 µM (≈ 56.5 µg/mL)			microsomal CLint [3]: 39.4 µL/min/mg
O=C(NCC1(O)COC1)O[C@@H]1CCC[C@]2(C1)OOC1(O2)C2CC3CC(C2)CC1C3 (some centres undefined)	6 days		76.2 µL/min/mg	Non-Toxic	
N[C@@H]1CCCN(C(=O)O[C@@H]2CCC[C@]3(C2)OOC2(O3)C3CC4CC(C3)CC2C4)C1 (some centres undefined)	12 days	74.9 µM (≈ 30.4 µg/mL)	43.7 µL/min/mg	Non-Toxic	
CS(=N)(=O)CCNC(=O)O[C@H]1CCC[C@@]2(C1)OOC1(O2)C2CC3CC(C2)CC1C3 (some centres undefined)		129 µM (≈ 55.3 µg/mL)	319 µL/min/mg		
CC1(O)CN(C(=O)O[C@H]2CCC[C@@]3(C2)OOC2(O3)C3CC4CC(C3)CC2C4)C1 (some centres undefined)	4 days	137 µM (≈ 53.9 µg/mL)		Non-Toxic	
NCC1CCN(C(=O)O[C@H]2CCC[C@@]3(C2)OOC2(O3)C3CC4CC(C3)CC2C4)CC1 (some centres undefined)		112 µM (≈ 47.1 µg/mL)	69.6 µL/min/mg		
CS(=N)(=O)CCNC(=O)O[C@@H]1CCC[C@]2(C1)OOC1(O2)C2CC3CC(C2)CC1C3 (some centres undefined)		128 µM (≈ 54.9 µg/mL)	243 µL/min/mg		
O=C(NCC1(O)COC1)O[C@H]1CCC[C@@]2(C1)OOC1(O2)C2CC3CC(C2)CC1C3 (some centres undefined)	6 days	112 µM (≈ 45.9 µg/mL)	333 µL/min/mg	Non-Toxic	
NCC1CCN(C(=O)O[C@@H]2CCC[C@]3(C2)OOC2(O3)C3CC4CC(C3)CC2C4)CC1 (some centres undefined)					Activity (Plasmodium berghei [4]): 20%
NC1(CNC(=O)O[C@@H]2CCC[C@]3(C2)OOC2(O3)C3CC4CC(C3)CC2C4)COC1 (some centres undefined)	8 days	122 µM (≈ 49.8 µg/mL)	23.4 µL/min/mg	Non-Toxic	Activity [5]: Non-Toxic; Survival (Plasmodium berghei [6]): 7 days
O=C(O[C@H]1CCC[C@@]2(C1)OOC1(O2)C2CC3CC(C2)CC1C3)N1CC(O)(C(F)(F)F)C1 (some centres undefined)		10.8 µM (≈ 4.83 µg/mL)	211 µL/min/mg		
CS(=O)(=O)C1CN(C(=O)O[C@@H]2CCC[C@]3(C2)OOC2(O3)C3CC4CC(C3)CC2C4)C1 (some centres undefined)		66.7 µM (≈ 29.5 µg/mL)	526 µL/min/mg		
NC1(CNC(=O)O[C@H]2CCC[C@@]3(C2)OOC2(O3)C3CC4CC(C3)CC2C4)COC1 (some centres undefined)	9 days	87.7 µM (≈ 35.8 µg/mL)	135 µL/min/mg	Non-Toxic	
N[C@@H]1CCCN(C(=O)O[C@H]2CCC[C@@]3(C2)OOC2(O3)C3CC4CC(C3)CC2C4)C1 (some centres undefined)		129 µM (≈ 52.4 µg/mL)	52.7 µL/min/mg		
N[C@H]1CC[C@H](NC(=O)O[C@H]2CCC[C@@]3(C2)OOC2(O3)C3CC4CC(C3)CC2C4)CC1 (some centres undefined)			28.2 µL/min/mg		
NC1(CNC(=O)O[C@@H]2CCC[C@]3(C2)OOC2(O3)C3CC4CC(C3)CC2C4)CCCC1 (some centres undefined)	11 days	162 µM (≈ 68.1 µg/mL)	29.9 µL/min/mg	Non-Toxic	
NCCC1CCN(C(=O)O[C@@H]2CCC[C@]3(C2)OOC2(O3)C3CC4CC(C3)CC2C4)CC1 (some centres undefined)					Activity (Plasmodium berghei [4]): 20%
CS(=N)(=O)C1CN(C(=O)O[C@H]2CCC[C@@]3(C2)OOC2(O3)C3CC4CC(C3)CC2C4)C1 (some centres undefined)		142 µM (≈ 62.6 µg/mL)	431 µL/min/mg		
